Assay [1] relates to DU-145. Nature of the assay: Cell cycle arrest in human DU145 cells assessed as cells accumulation at SubG1 phase at 2 uM after 48 hrs by propidium iodide staining-based flow cytometric analysis (reference value: 3.52%). Format: functional. On the technique in general: Flow cytometry measures light scatter and fluorescence of single cells or particles in a stream.
For assay [2], the system named is DU-145. As to the kind of experiment: Cell cycle arrest in human DU145 cells assessed as cells accumulation at SubG1 phase at 1 uM after 48 hrs by propidium iodide staining-based flow cytometric analysis (reference value: 3.52%). Format: functional.
Assay [3] has as its system DU-145. Nature of the assay: Cell cycle arrest in human DU145 cells assessed as cells accumulation at G0/G1 phase at 2 uM after 48 hrs by propidium iodide staining-based flow cytometric analysis (reference value: 84.75%). Format: functional.
In assay [4] the test system is DU-145. As to the kind of experiment: Cell cycle arrest in human DU145 cells assessed as cells accumulation at G0/G1 phase at 1 uM after 48 hrs by propidium iodide staining-based flow cytometric analysis (reference value: 84.75%). Format: functional.
The subject of assay [5] is DU-145. As to the kind of experiment: Cell cycle arrest in human DU145 cells assessed as cells accumulation at S phase at 2 uM after 48 hrs by propidium iodide staining-based flow cytometric analysis (reference value: 4.18%). Format: functional.
The subject of assay [6] is DU-145. Nature of the assay: Cell cycle arrest in human DU145 cells assessed as cells accumulation at S phase at 1 uM after 48 hrs by propidium iodide staining-based flow cytometric analysis (reference value: 4.18%). Format: functional.
Assay [7] concerns DU-145. As to the kind of experiment: Cell cycle arrest in human DU145 cells assessed as cells accumulation at G2/M phase at 2 uM after 48 hrs by propidium iodide staining-based flow cytometric analysis (reference value: 6.81%). The format is functional.
In assay [8] the test system is DU-145. As to the kind of experiment: Cell cycle arrest in human DU145 cells assessed as cells accumulation at G2/M phase at 1 uM after 48 hrs by propidium iodide staining-based flow cytometric analysis (reference value: 6.81%). Format: functional.
Assay [9] has as its target T1, Tubulin (Homo sapiens) (UniProt P68371+Q9H4B7+P0DPH7+P68366+Q13509+Q71U36+P04350+Q3ZCM7+P07437+P68363+Q9BQE3+Q6PEY2+Q13885+Q9BVA1+Q9BUF5). As to the kind of experiment: Inhibition of tubulin polymerization (unknown origin) at 3 uM after 1 hr by fluorescence analysis. Format: protein-complex assay. The procedure, abridged:
(§1)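 Fluorescence-reporter tubulin polymerization kit. Tubulin (3 mg/mL) in PEM buffer with 1 mM GTP, with or without compound (3 µM, or 2.5–15 µM for IC50). Fluorescence (ex 360 / em 420 nm) was followed for 1 h at 37 °C. IC50 is the concentration giving 50% inhibition of assembly versus control. Data are mean ± SD of two experiments in triplicate, with E7010 as positive control.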

For assay [10], the target named is Tubulin. Nature of the assay: Inhibition of tubulin polymerization (unknown origin) after 1 hr by fluorescence analysis. Format: protein-complex assay, Homo sapiens. The procedure, abridged: as §1
The target in assay [11] is T1, Tubulin (Homo sapiens). Nature of the assay: Displacement of colchicine from tubulin (unknown origin) at 5 to 25 uM after 60 mins by competitive binding assay. The format is protein-complex assay. The essentials: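 Compound (5, 10, 15, 20, 25 µM) was co-incubated with 4 µM colchicine and 3 µM tubulin in 30 mM Tris buffer for 60 min at 37 °C. Tubulin–colchicine fluorescence was read at ex 350 / em 435 nm. Buffer blank was subtracted and values were normalized to DMSO control (F/F0). Nocodazole or E7010 served as positive control and taxol as negative control.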

Assay [12] concerns DU-145. As to the kind of experiment: Induction of apoptosis in human DU145 cells assessed as reduction in mitochondrial membrane potential at 2 uM after 48 hrs using JC-1 staining-based flow cytometry. Format: functional, cell-based.
Assay [13] concerns DU-145. As to the kind of experiment: Induction of apoptosis in human DU145 cells assessed as increase in caspase 3 activation at 1 uM after 48 hrs by ELISA. Format: functional. The procedure, abridged: (§2)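 DU-145 cells were treated at 1 or 2 µM for 48 h, pelleted and PBS-washed. Pellets were lysed 15 min and centrifuged at 20,000 rpm for 15 min. Caspase-3 activity in the supernatant was measured by a colorimetric ELISA-based kit per the manufacturer. Activity is expressed as fold over untreated control, mean ± SD of two experiments in triplicate.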
For orientation: An ELISA detects its analyte on a solid surface through an enzyme-linked reagent.

Assay [14] has as its system DU-145. Nature of the assay: Induction of apoptosis in human DU145 cells assessed as increase in caspase 3 activation at 2 uM after 48 hrs by ELISA. Format: functional. The essentials:
as §2

Assay [15] concerns DU-145. Nature of the assay: Induction of apoptosis in human DU145 cells assessed as necrotic cells at 2 uM after 48 hrs by annexin V-FITC/propidium iodide staining-based flow cytometric analysis (reference value: 0.22%). The format is functional.
Assay [16] deals with DU-145. Nature of the assay: Induction of apoptosis in human DU145 cells assessed as necrotic cells at 1 uM after 48 hrs by annexin V-FITC/propidium iodide staining-based flow cytometric analysis (reference value: 0.22%). Format: functional.
In assay [17] the test system is DU-145. As to the kind of experiment: Induction of apoptosis in human DU145 cells assessed as late apoptotic cells at 2 uM after 48 hrs by annexin V-FITC/propidium iodide staining-based flow cytometric analysis (reference value: 1.96%). Format: functional.
Assay [18] has as its system DU-145. As to the kind of experiment: Induction of apoptosis in human DU145 cells assessed as late apoptotic cells at 1 uM after 48 hrs by annexin V-FITC/propidium iodide staining-based flow cytometric analysis (reference value: 1.96%). Format: functional.
Assay [19] concerns DU-145. As to the kind of experiment: Induction of apoptosis in human DU145 cells assessed as viable cells at 2 uM after 48 hrs by annexin V-FITC/propidium iodide staining-based flow cytometric analysis (reference value: 97.12%). The format is functional. The settings on record: DU-145, 48 h, read-out: Activity.
Assay [20] has as its system DU-145. As to the kind of experiment: Induction of apoptosis in human DU145 cells assessed as viable cells at 1 uM after 48 hrs by annexin V-FITC/propidium iodide staining-based flow cytometric analysis (reference value: 97.12%). The settings on record: DU-145, 48 h, read-out: Activity. The format is functional.
Assay [21] concerns DU-145. Nature of the assay: Induction of apoptosis in human DU145 cells assessed as early apoptotic cells at 2 uM after 48 hrs by annexin V-FITC/propidium iodide staining-based flow cytometric analysis (reference value: 0.71%). The format is functional.
The test system of assay [22] is DU-145. Nature of the assay: Induction of apoptosis in human DU145 cells assessed as early apoptotic cells at 1 uM after 48 hrs by annexin V-FITC/propidium iodide staining-based flow cytometric analysis (reference value: 0.71%). Format: functional.
Assay [23] deals with DU-145. As to the kind of experiment: Induction of apoptosis in human DU145 cells assessed as induction of DNA fragmentation at 1 uM after 48 hrs by agarose gel electrophoresis. Format: functional, cell-based. The essentials:
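DU-145 cells (1×10^6, six-well) were seeded 24 h, then treated at 1 µM for 48 h. Lysates were digested with SDS/RNase A for 2 h at 56 °C, then proteinase K for 2 h at 37 °C. DNA was precipitated with ammonium acetate and ethanol at −80 °C, dissolved in TE, and resolved on 2% agarose against a 100 bp marker.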

Assay [24] relates to DU-145. As to the kind of experiment: Induction of apoptosis in human DU145 cells assessed as mitochondrial membrane potential drop measured as necrotic cells at 2 uM after 48 hrs using JC-1 staining-based flow cytometry (reference value: 0%). The format is functional.
In assay [25] the test system is DU-145. Nature of the assay: Induction of apoptosis in human DU145 cells assessed as mitochondrial membrane potential drop measured as late apoptotic cells at 2 uM after 48 hrs using JC-1 staining-based flow cytometry (reference value: 90.9%). The format is functional.
Assay [26] concerns DU-145. As to the kind of experiment: Induction of apoptosis in human DU145 cells assessed as mitochondrial membrane potential drop measured as viable cells at 2 uM after 48 hrs using JC-1 staining-based flow cytometry (reference value: 0%). Format: functional.
The test system of assay [27] is DU-145. Nature of the assay: Induction of apoptosis in human DU145 cells assessed as mitochondrial membrane potential drop measured as early apoptotic cells at 2 uM after 48 hrs using JC-1 staining-based flow cytometry (reference value: 9.1%). The format is functional.
Assay [28] relates to DU-145. As to the kind of experiment: Induction of apoptosis in human DU145 cells assessed as mitochondrial membrane potential drop measured as necrotic cells at 1 uM after 48 hrs using JC-1 staining-based flow cytometry (reference value: 0%). The format is functional.
The subject of assay [29] is DU-145. Nature of the assay: Induction of apoptosis in human DU145 cells assessed as mitochondrial membrane potential drop measured as late apoptotic cells at 1 uM after 48 hrs using JC-1 staining-based flow cytometry (reference value: 90.9%). Format: functional.
In assay [30] the test system is DU-145. As to the kind of experiment: Induction of apoptosis in human DU145 cells assessed as mitochondrial membrane potential drop measured as viable cells at 1 uM after 48 hrs using JC-1 staining-based flow cytometry (reference value: 0%). Format: functional.
Assay [31] concerns DU-145. As to the kind of experiment: Induction of apoptosis in human DU145 cells assessed as mitochondrial membrane potential drop measured as early apoptotic cells at 1 uM after 48 hrs using JC-1 staining-based flow cytometry (reference value: 9.1%). The format is functional.
The subject of assay [32] is A549. As to the kind of experiment: Antiproliferative activity against human A549 cells assessed as growth inhibition after 48 hrs by SRB assay. The settings on record: A549, 48 h.
The subject of assay [33] is MCF7. As to the kind of experiment: Antiproliferative activity against human MCF7 cells assessed as growth inhibition after 48 hrs by SRB assay. The settings on record: MCF7, 48 h. (In general: Sulforhodamine B stains cellular protein and so reports cell mass.)
Assay [34] relates to DU-145. Nature of the assay: Antiproliferative activity against human DU145 cells assessed as growth inhibition after 48 hrs by SRB assay. The settings on record: DU-145, 48 h.

Experimental findings from ChEMBL document CHEMBL3351230, “Synthesis of 2-anilinopyridine dimers as microtubule targeting and apoptosis inducing agents” (Bioorg Med Chem, 2014) are described below.

The structures appear in SMILES notation. Calls of active or inactive are those of the source. The rule behind the calls is not given here. Where only a bound is given, the exact number is not on record here.

In the case of `O=C(Nc1cccnc1Nc1ccc(F)cc1)c1cccnc1Nc1cc(C(F)(F)F)cc(C(F)(F)F)c1`, the Activity in [1] was 2.41%; in assay [2], 4.64%; in [3], 53.38%; in [4], 57.93%; in assay [5], 1.77%; in [6] it was 1.63%. Further, the Activity amounted to 41.19% in assay [7]; 32.49% in assay [8]; 1.84% in assay [15]; 1.27% in assay [16]; 16.53% in assay [17]; 14.03% in [18]. The Activity in assay [21] worked out at 5.97%; in assay [22], 4.28%; in assay [24], 0%; in assay [25], 67.4%; in assay [26], 0%; in assay [27] it was 32.6%. Besides, the Activity in [28] was 0%; in assay [29], 89.4%; in assay [30], 0%; in [31], 10.6%. Besides, the inhibition (as a rule, how much of the control response was suppressed) in [9] is 64.3%. Further, half-maximal inhibition in [10] (IC50) required 2.16 µM. The inhibition entry in [11] and in [12] was “Active” each time. In addition, the “fold change (FC)” value in assay [13] and in assay [14] was 2 throughout. Further, the viability at 2 µM in assay [19] was 75.7%. Further, the viability at 1 µM in assay [20] is 80.4%. Moreover, the outcome in [23] was Active. For the same compound, the GI50 (commonly the concentration giving 50% growth inhibition) in assay [32] is 39.2 µM; in assay [33], > 100 µM; in assay [34], 0.99 µM.

Consider `O=C(Nc1cccnc1Nc1ccccc1)c1cccnc1Nc1ccc(F)cc1`, for which the 50% growth inhibitory concentration (GI50) in assay [32] was > 100 µM; in [33] it was > 100 µM; in [34], 7.7 µM.

Regarding `O=C(Nc1cccnc1Nc1ccc(Cl)cc1)c1cccnc1Nc1ccc(F)cc1`, the figures for the GI50 in assay [32], in assay [33] and in [34] were > 100 µM, > 100 µM and 4.1 µM, respectively.

With `COc1ccc(S(=O)(=O)Nc2cccnc2Nc2ccc(O)cc2)cc1` [ABT-751], the Activity turned out to be 4.11% in assay [1]; 54.38% in assay [3]; 2.94% in assay [5]; 36.52% in assay [7]; 1.01% in assay [15]; 17.72% in assay [17]. Moreover, the Activity in [21] is on record as 3.93%; in assay [24] it was 0%; in assay [25], 81.9%; in [26] it was 0%; in assay [27], 18.1%. Further, the IC50 (commonly the concentration that inhibits the measured activity by half) in assay [10] turned out to be 2.4 µM. Besides, in assay [11], the inhibition result was “Active”. Also, the viability at 2 µM in [19] came to 77.3%. Moreover, the 50% growth inhibitory concentration (GI50) in assay [32] is 1.31 µM; in assay [33], 1.25 µM; in [34], 1.81 µM.

In the case of `COc1ccc(Nc2ncccc2C(=O)Nc2cccnc2Nc2ccccc2)cc1`, the GI50 in assay [32] was > 100 µM; in assay [33], > 100 µM; in [34], 8.1 µM.

For the compound `COc1cc(Nc2ncccc2C(=O)Nc2cccnc2Nc2ccccc2)cc(OC)c1OC`, the results for the GI50 in assay [32], in [33] and in assay [34] were 6 µM, > 100 µM and > 100 µM, respectively.

Regarding `COc1cc(Nc2ncccc2C(=O)Nc2cccnc2Nc2ccc(F)cc2)cc(OC)c1OC`, the GI50 in assay [32] is > 100 µM; in assay [33] it was > 100 µM; in assay [34], 7 µM.

In the case of `COc1ccc(Nc2ncccc2NC(=O)c2cccnc2Nc2cc(C(F)(F)F)cc(C(F)(F)F)c2)cc1`, the GI50 is > 100 µM in assay [32], > 100 µM in [33] and 9.8 µM in [34].
